{"source": "ChEMBL document CHEMBL1141257", "about": "“Solanapyrone analogues from a Hawaiian fungicolous fungus” (J Nat Prod, 2007)", "key": {"Candida albicans [1]": {"tested_on": "Candida albicans", "assay": "Antifungal activity against Candida albicans ATCC 14053", "type": "functional", "summary_of_the_method": "(§1)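 Standard agar disk diffusion assay with 50 μg loaded per disk. Zones were read after 4 days as clear zones of inhibition in mm. For S. aureus, the zone of reduced growth was also measured in mm.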"}, "Staphylococcus aureus [2]": {"tested_on": "Staphylococcus aureus", "assay": "Antibacterial activity against Staphylococcus aureus ATCC 25923 at 50 ug/disk after 4 days", "type": "functional", "details": "for zone of inhibition at 50 µg/disc: ATCC 25923, 96 h, read-out: IZ", "summary_of_the_method": "as §1"}, "Escherichia coli": {"tested_on": "Escherichia coli", "assay": "[…] activity against Escherichia coli ATCC 25922", "type": "functional, organism-based", "summary_of_the_method": "as §1"}, "Aspergillus flavus [3]": {"tested_on": "Aspergillus flavus", "assay": "Antifungal activity against Aspergillus flavus NRRL 6541", "type": "functional, organism-based", "summary_of_the_method": "(§2)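 Disk diffusion assay against the fungus with 200 μg of compound per disk; zones of inhibition were read and followed over 4 days. A further evaluation reported MIC and IC50 values, with the antifungal standard run under the same protocols.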"}, "Fusarium verticillioides [4]": {"tested_on": "Fusarium verticillioides", "assay": "Antifungal activity against Fusarium verticillioides NRRL 25457", "type": "functional, organism-based", "summary_of_the_method": "as §2"}, "Candida albicans [5]": {"tested_on": "Candida albicans", "assay": "Antifungal activity against Candida albicans ATCC 14053 at 50 ug/disk", "type": "functional", "details": "read-out: IZ", "summary_of_the_method": "as §1"}, "Fusarium verticillioides [6]": {"tested_on": "Fusarium verticillioides", "assay": "Antifungal activity against Fusarium verticillioides NRRL 25457 at 200 ug/disk after 4 days", "type": "functional", "details": "NRRL 25457, 96 h, read-out: IZ", "summary_of_the_method": "(§3)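 Disk diffusion assay with 200 μg applied per disk; the diameter of the growth-inhibition zone was read in mm, and persistence of the zone was followed over 4 days.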"}, "Staphylococcus aureus [7]": {"tested_on": "Staphylococcus aureus", "assay": "Antibacterial activity against Staphylococcus aureus ATCC 25923 assessed as zone of reduced growth at 50 ug/disk after 4 days", "type": "functional", "details": "ATCC 25923, 96 h, read-out: IZ", "summary_of_the_method": "as §1"}, "Aspergillus flavus [8]": {"tested_on": "Aspergillus flavus", "assay": "Antifungal activity against Aspergillus flavus NRRL 6541 at 200 ug/disk after 4 days", "type": "functional", "details": "NRRL 6541, 96 h, read-out: IZ", "summary_of_the_method": "as §3"}}, "note": "Calls of active or inactive are those of the source. The calls are words filed in the database; no cut-off is given here."}
{"molecule": "C[C@H]1CCC[C@@H]2C=C[C@H](C)[C@@](C)(C3=CC(=O)/C(=C\\NCCO)C(=O)O3)[C@H]12", "note": "[SOLANAPYRONE K]", "values": [{"measurement": "inhibition zone (IZ)", "setting": "Candida albicans [1]", "value": 13, "unit": "mm"}, {"measurement": "zone of inhibition at 50 µg/disc", "setting": "Staphylococcus aureus [2]", "value": 9, "unit": "mm"}]}
{"molecule": "COc1cc([C@@]2(C)[C@H]3[C@H](C=C[C@H]2C)CCC[C@@H]3C)oc(=O)c1CO", "values": [{"measurement": "Activity", "setting": "Escherichia coli", "value": "inactive"}, {"measurement": "Activity", "setting": "Candida albicans [1]", "value": "inactive"}, {"measurement": "Activity", "setting": "Staphylococcus aureus [2]", "value": "inactive"}]}
{"molecule": "NYSTATIN [listing 1 of 2 here]", "values": [{"measurement": "IC50", "setting": "Aspergillus flavus [3]", "value": 5, "unit": "µg/mL"}, {"measurement": "IC50", "setting": "Fusarium verticillioides [4]", "value": 3, "unit": "µg/mL"}]}
{"molecule": "C[C@H]1CCC[C@@H]2C=C[C@H](C)[C@@](C)(C3=CC(=O)/C(=C/N)C(=O)O3)[C@H]12", "values": [{"measurement": "Activity", "setting": "Escherichia coli", "value": "inactive"}, {"measurement": "Activity", "setting": "Candida albicans [1]", "value": "inactive"}, {"measurement": "Activity", "setting": "Staphylococcus aureus [2]", "value": "inactive"}]}
{"molecule": "CCCCC[C@@H](O)[C@H]1C(=O)O[C@H](C)[C@@H](O)/C=C/C=C/C=C/C=C/C=C(\\C)[C@@H](O)C[C@H](O)C[C@H](O)C[C@H](O)C[C@H](O)C[C@H](O)C[C@@H]1O", "note": "[FILIPIN]", "values": [{"measurement": "zone of inhibition at 50 µg/disc", "setting": "Candida albicans [5]", "value": 23, "unit": "mm"}]}
{"molecule": "COc1cc([C@@]2(C)[C@@H]3[C@@H](C)CCC[C@@H]3C=C[C@@H]2C)oc(=O)c1C=O", "note": "[SOLANAPYRONE J]", "values": [{"measurement": "inhibition zone (IZ)", "setting": "Candida albicans [1]", "value": 19, "unit": "mm"}, {"measurement": "zone of inhibition at 200 µg/disc", "setting": "Fusarium verticillioides [6]", "value": 30, "unit": "mm"}, {"measurement": "zone of inhibition at 50 µg/disc", "setting": "Staphylococcus aureus [7]", "value": 21, "unit": "mm"}, {"measurement": "MIC", "setting": "Aspergillus flavus [3]; Aspergillus flavus, NRRL 6541", "value": 20, "unit": "µg/mL"}, {"measurement": "IC50", "setting": "Aspergillus flavus [3]; Aspergillus flavus, NRRL 6541, read-out: IC50", "value": 8.6, "unit": "µg/mL"}, {"measurement": "zone of inhibition at 200 µg/disc", "setting": "Aspergillus flavus [8]", "value": 30, "unit": "mm"}, {"measurement": "zone of inhibition at 50 µg/disc", "setting": "Staphylococcus aureus [2]", "value": 17, "unit": "mm"}, {"measurement": "MIC", "setting": "Fusarium verticillioides [4]; Fusarium verticillioides, NRRL 25457", "value": 24, "unit": "µg/mL"}, {"measurement": "IC50", "setting": "Fusarium verticillioides [4]; Fusarium verticillioides, NRRL 25457, read-out: IC50", "value": 15, "unit": "µg/mL"}]}
{"molecule": "NYSTATIN [listing 2 of 2 here]", "values": [{"measurement": "MIC", "setting": "Aspergillus flavus [3]", "value": 10, "unit": "µg/mL"}, {"measurement": "MIC", "setting": "Fusarium verticillioides [4]", "value": 10, "unit": "µg/mL"}]}
